Screening data as filed in PubChem BioAssay.
Compounds with a hit are over-represented: about 1.7% of the library has one in this group of screens.
Vif inh = inhibitors of HIV Vif. inhibition, % at 7.49 µM. HEK293T cells, Vif self-association by quenched fluorescence, imaging, 24 h. actives 0.35% (n = 340,000). AID 602346; in the data active means inhibition above about 50%, passing the limit was not always enough; inconclusive means no clear call, values can overlap the other calls; inactive means below about 31%
T cell modulator = T cell immune modulation candidate; actives 0.068% (n = 330,000); response (vesicle binding), % at 7 µM; 2C CD8+ T cell-vesicle binding, flow cytometry; hits give low values;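 active means response, share of CD8 T cells binding vesicles, and their 90th percentile fluorescence all below set limits, cut at about 80% in these data, passing the limit was not always enough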;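 further: values below 100% mean blocked vesicle binding to the CD8+ T cells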
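Assay system: 2C TCR transgenic mouse naive CD8+ T cells, MACS-purified | Read-out: CD8+ gate FL2 mean fluorescence as % of same-row positive control | Signal: High-throughput flow cytometry with anti-B7-1 and anti-CD8 staining | Timing: Binding step 1.5 h, 37 °C, antibody labelling 20 min, ice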
DSG3 Ab inh = inhibitors of pemphigus antibody binding to human desmoglein-3 | DSG3-coupled beads, scFv-anti-DSG3-GFP binding, flow cytometry; hits give low values | binding (percent of control), % at 10 µM | actives 0.48% (n = 310,000) | P32926 | AID 588358;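 active means binding more than 3 SD below its plate's average and above zero; inconclusive means below that plate limit but binding exactly zero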;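 further: hits lower antibody fragment binding to DSG3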
Myeloid diff 2 = compounds promoting myeloid differentiation. ER-HoxA9 myeloid progenitors, lysozyme-GFP differentiation, flow cytometry. calls only at 10 µM. actives 1% (n = 360,000);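 active means normalized GFP-positive differentiation at or above the plate's own cutoff, the solvent-only control mean plus 3 SD; inconclusive means no clear call, values can overlap the other calls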;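 further: cells exposed to compound for four days before flow analysis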
* marks the source's active call; other numbers are inactive results; i = inactive; u = inconclusive; x = no result shown; + = active, no number; ! = not confirmed by another sample.

SMILES	Vif inh	T cell modulator	DSG3 Ab inh	Myeloid diff 2
CN(Cc1ccc(F)cc1)S(=O)(=O)c1ccc2[nH]c(=O)[nH]c2c1	0	x	100	i
CC(C)CN(C(=O)c1cccc([N+](=O)[O-])c1)c1c(N)n(CC(C)C)c(=O)[nH]c1=O	56*	216	111	i
Cc1ccccc1-c1cccc([C@@H]2C[C@H]3[C@H](CON3C)CN2S(=O)(=O)c2ccccc2C)c1	-4	x	95	i
CC(C)(C)C(=O)Nc1ccc(C(=O)CN2C(=O)NC3(CCOc4ccccc43)C2=O)cc1 (stereo unspecified)	-2	344	99	i
COC(=O)COc1cccc2c(=O)n(CC(=O)Nc3ccc4c(c3)OCCO4)ccc12	x	i	51*	i
COc1cccc(Sc2nc(-c3ccccc3)ncc2S(C)(=O)=O)c1	-11	146	91	i
O=C(COc1ccccc1)Nc1cc(S(=O)(=O)N2CCOCC2)ccc1N1CCCC1	-3	371	98	i
O=C(CNC(=S)NC(=O)c1ccc(Br)o1)c1ccccc1	7	194	97	+
Cc1ccc(C(c2cc(Cl)c3cccnc3c2O)N2CCN(C)CC2)cc1 (stereo unspecified)	54*	183	114	u
O=C(Nc1ccccc1)c1ccc(-c2ccc(Br)cc2)o1	-9	594	103	i
CC(=O)C1=C(O)CC(C)(C)CC1=NCc1nc2ccccc2[nH]1	-1	370	126	i
CN(C)c1ccc(C=C2SC(=S)N(Cc3ccco3)C2=O)cc1	x	x	418	+
CCOc1cccc(C(=O)Nc2ccc(N3CCN(S(C)(=O)=O)CC3)cc2)c1	-17	465	-22*	i
O=C(OCc1nnc(-c2ccccc2)o1)c1cc([N+](=O)[O-])ccc1Cl	0	192	71*	i
CC(C(=O)NCc1ccccc1)n1c(CSCCOc2ccccc2)nc2ccccc21 (stereo unspecified)	x	x	x	i
CN1CCN(CCCNC(=O)c2ccc(/C=C3\Sc4ccccc4N(Cc4ccc(F)cc4)C3=O)cc2)CC1	-3	x	100	i
COc1ccc(-c2ccc3c(c2)S(=O)(=O)c2cccc(C(=O)NC4CCCCC4)c2C3=O)cc1OC	37	580	54*	i
O=C(COC(=O)c1ccc(S(=O)(=O)N2CCCCC2)cc1)NC1CCCCC1	x	x	102	i
O=C(Cc1sc(Nc2ccccc2)nc1-c1ccccc1)NCc1ccccc1	98*	75	107	i
O=C(O)CC(CNS(=O)(=O)c1cccc2nsnc12)c1ccccc1 (stereo unspecified)	3	596	40*	i
COc1ccc(C(=O)NCc2nnc(SCC(=O)N3CCc4ccccc43)n2C2CCCCC2)cc1	4	252	89*	i
OCC1OC(n2cnc3c(NCc4ccco4)ncnc32)C(O)C1O (stereo unspecified)	54*	x	108	u
OC(c1ccccc1)C(NCCNCc1ccccc1)c1ccccc1 (stereo unspecified)	u	x	91	i
CS(=O)(=O)N1N=C(c2ccc(Br)cc2)CC1c1ccc2c(c1)OCO2 (stereo unspecified)	-3	537	138	+
COc1ccc(-c2cc(-c3ccccc3O)[nH]n2)cc1	8	293	102	i
SMILES	Vif inh	T cell modulator	DSG3 Ab inh	Myeloid diff 2
CCOc1ccc(/C=C/C(=O)N2CCOCC2)cc1OC	1	357	116	i
O=C1CC(/C=C/c2ccco2)=Nc2ccccc2N1	11	348	103	+
COc1ccc(S(=O)(=O)NC(=O)C2(C)CCN2C(=O)C2(c3ccccc3)CCCC2)cc1 (stereo unspecified)	0	x	x	i
NNC(=O)c1csc(-c2ccc(C(F)(F)F)cc2Cl)n1	-9	477	x	+
CCOC(=O)CNC(=O)Cn1cnc2sc(C)c(S(=O)(=O)N3CCOCC3)c2c1=O	24	276	100	i
N#C/C(=C\c1ccc(N2CCOCC2)o1)C(=O)NCCc1ccccc1	x	288	120	x
Cn1c(Cn2c(=O)sc3ccccc32)nnc1SCC(=O)NC1CCCC1	1	64	113	i
COC(=O)/C=C/c1c(C)nc(NCc2ccccc2)nc1Cl	-8	270	107	+
N#Cc1c(-c2cccs2)cc(-c2cccs2)[nH]c1=O	51*	i	94	i
Cc1nc2c(-c3ccccc3)c[nH]n2c(=O)c1Cc1ccccc1	-1	343	64*	i
N#C/C(=C\c1cccn1S(=O)(=O)c1cccc(C#N)c1)S(=O)(=O)c1ccc(F)cc1	x	x	x	i
O=C(CSc1n[nH]c(-c2cccs2)n1)NCCc1ccccc1	6	426	102	i
